Assay outcomes: PubChem BioAssay, The Scripps Research Institute Molecular Screening Center
5HT1a ag = agonists of human 5-HT1a serotonin receptor; AID 567; hit rate 0.56% among 65,000; P08908; activation, % at 10 µM; CHO 5-HT1a Ga15 NFAT-bla reporter, FRET ratio; 0% basal, 100% maximal reference agonist;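 active = activation above the screen-wide mean activation plus 3 SD, cut at about 19% in these data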
Target sequence (P08908 whole entry, looked up): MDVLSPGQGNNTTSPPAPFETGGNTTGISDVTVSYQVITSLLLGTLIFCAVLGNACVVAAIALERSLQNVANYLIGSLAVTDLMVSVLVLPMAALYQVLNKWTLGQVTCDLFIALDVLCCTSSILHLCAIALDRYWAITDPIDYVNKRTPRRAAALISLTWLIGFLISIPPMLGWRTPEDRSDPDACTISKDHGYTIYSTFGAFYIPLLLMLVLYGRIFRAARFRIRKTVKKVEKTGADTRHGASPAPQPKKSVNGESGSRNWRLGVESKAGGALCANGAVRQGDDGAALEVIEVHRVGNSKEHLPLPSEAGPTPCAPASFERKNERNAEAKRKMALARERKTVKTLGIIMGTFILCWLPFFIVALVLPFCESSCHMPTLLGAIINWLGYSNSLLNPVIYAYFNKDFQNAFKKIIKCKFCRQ
5HT1a antag = blocks the human serotonin 5-HT1a receptor; CHO 5-HT1a Ga15 NFAT-bla reporter, antagonist mode; P08908; hit rate 0.68% among 62,000; inhibition, % at 10 µM;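 active = inhibition above the mean of all tested compounds plus 3 SD, cut at about 43% in these data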;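 also: receptor stimulated by 5-CT agonist at 100 nM near EC80; beta-lactamase reporter measured by ratiometric fluorescence of a cleavable substrate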
5HT1E antag = antagonists of human 5-HT1E serotonin receptor; P28566; CHO 5-HT1E Ga15 NFAT-bla reporter, FRET, antagonist; inhibition, % at 6 µM; hit rate 0.99% among 65,000;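 active = inhibition above a set limit, the mean inhibition across every tested compound plus 3 SD, cut at about 29% in these data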;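 also: signal is the 460 over 535 nm emission ratio of beta-lactamase substrate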
5HT1E ag = 5-HT1E (human) receptor agonism | CHO 5-HT1E Ga15 NFAT-bla reporter, FRET; 0% DMSO wells, 100% control agonist wells | activation, % at 6 µM | hit rate 0.69% among 65,000;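 active = activation above a set limit, the screen-wide mean activation plus 3 SD, cut at about 8.5% in these data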
S1P3 ag = agonists of human S1P3 receptor | S1P3 NFAT-BLA reporter cells, agonism, FRET ratio; relative to 1 µM S1P, basal subtracted | activation, % at 4.5 µM | hit rate 0.1% among 60,000 | AID 373;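 active = activation above the screen-wide mean plus 3 SD, cut at about 4.5% in these data, passing the limit was not always enough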
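Assay system: CHO cells stably expressing human S1P3, Gα16 and NFAT-β-lactamase reporter. Timing: overnight plating, 4 h compound 37 °C, 2 h substrate RT. Signal: β-lactamase FRET emission ratio 460/535 nm. Measure: percent activation versus median 1 µM S1P response, basal-subtracted, per plate. Repeats: primary screen single test, confirmation screen in triplicate.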
S1P1 ag pot = agonists and agonism potentiators of human S1P1 receptor | P21453 | S1P1 CRE-bla cells, forskolin, beta-lactamase FRET, potentiator mode; S1P1 agonist co-added at EC20, 2 nM; 100% = saturating reference agonist, 0% = basal | activation, % at 9.5 µM | hit rate 0.57% among 56,000 | AID 449;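 active = activation above a cutoff set at the mean activation of all tested compounds plus 3 SD, cut at about 54% in these data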;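 also: forskolin at 4 µM as EC80 and the EC20 agonist is SEW2871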
Hits are given with their value. This is a sample that favours compounds with a hit; in the whole collection about 3% have one here.

For Cc1ccccc1-n1c(SC(C)C(N)=O)nnc1-c1cccnc1 (centres undefined) the results were 5HT1a ag inactive, 5HT1a antag inactive, 5HT1E antag inactive, 5HT1E ag 27.3, S1P3 ag inactive and S1P1 ag pot inactive.
`CCOc1nc(C)ccc1-c1noc(-c2ccncc2)n1` gave 5HT1a ag inactive, 5HT1a antag inactive, 5HT1E antag inactive, 5HT1E ag inactive, S1P3 ag inactive and S1P1 ag pot 56.
`O=C(O)c1cccnc1SCC(=O)N1CCCCCC1` gave 5HT1a ag inactive, 5HT1a antag inactive, 5HT1E antag inactive, 5HT1E ag inactive, S1P3 ag inactive and S1P1 ag pot inactive.
`CCn1c2ccccc2c2cc(Nc3cc(C)nc4ncnn34)ccc21` gave 5HT1a ag inactive, 5HT1a antag 72, 5HT1E antag 70, 5HT1E ag inactive, S1P3 ag inactive and S1P1 ag pot inactive.
OCCN1CCN(CC(O)COc2ccc3c(c2)OCO3)CC1 (centres undefined) was read as 5HT1a ag inactive, 5HT1a antag inactive, 5HT1E antag inactive, 5HT1E ag 16.3, S1P3 ag inactive and S1P1 ag pot inactive.
For C=CCS/C(=N\n1cnc2ccccc2c1=O)N1CCCCC1 the results were 5HT1a ag 99, 5HT1a antag inactive, 5HT1E antag inactive, 5HT1E ag inactive, S1P3 ag inactive and S1P1 ag pot inactive.
For Oc1ccc(CNc2ccccc2F)c2cccnc12 the results were 5HT1a ag inactive, 5HT1a antag inactive, 5HT1E antag inactive, 5HT1E ag inactive, S1P3 ag inactive and S1P1 ag pot inactive.
`CCOC(=O)C1=C(C)NC(=O)C1CC(=O)Nc1ccccc1` (centres undefined) gave 5HT1a ag inactive, 5HT1E antag inactive, 5HT1E ag inactive, S1P3 ag inactive and S1P1 ag pot inactive.
For O=C(C1CCCN(S(=O)(=O)c2cccc3cccnc23)C1)N1CCN(c2ccccc2F)CC1 (centres undefined) the results were 5HT1a ag inactive, 5HT1a antag inactive, 5HT1E antag inactive, 5HT1E ag inactive, S1P3 ag inactive and S1P1 ag pot inactive.
Screening N#Cc1nc(COc2ccc(Cl)cc2)oc1N1CCCCCC1 returned 5HT1a ag inactive, 5HT1a antag inactive, 5HT1E antag inactive, 5HT1E ag inactive and S1P3 ag inactive.
`OCCN1CCN(c2ncnc3c2sc2nc(N4CCOCC4)c4c(c23)CCC4)CC1` gave 5HT1a ag inactive, 5HT1a antag inactive, 5HT1E antag inactive and 5HT1E ag inactive.
Screening CC(=O)CC1OC(=O)C(Br)=C1NCc1ccccc1 (centres undefined) returned 5HT1a ag inactive, 5HT1a antag 68.6, 5HT1E antag inactive, 5HT1E ag inactive, S1P3 ag inactive and S1P1 ag pot inactive.
O=C(c1ccco1)N1CCN(CC(O)COc2ccc3oc4ccccc4c3c2)CC1 (centres undefined) was read as 5HT1a ag 29, 5HT1a antag inactive, 5HT1E antag inactive, 5HT1E ag inactive, S1P3 ag inactive and S1P1 ag pot inactive.
For O=c1[nH]c2ccccc2n1CCCSc1cnc2ccccc2n1 the results were 5HT1a ag inactive, 5HT1a antag inactive, 5HT1E antag inactive, 5HT1E ag inactive, S1P3 ag inactive and S1P1 ag pot inactive.
`Cc1cc(C(=O)OCC(=O)Nc2ccc(S(=O)(=O)N3CCOCC3)cc2)c(C)o1` gave 5HT1a ag inactive, 5HT1a antag inactive, 5HT1E antag inactive, 5HT1E ag inactive, S1P3 ag inactive and S1P1 ag pot inactive.
Screening Cc1cccc(C)c1OCC(O)CN (centres undefined) returned 5HT1a ag inactive, 5HT1a antag inactive, 5HT1E antag inactive, 5HT1E ag 24, S1P3 ag inactive and S1P1 ag pot inactive.
For CCOc1ccc(-c2nc(-c3ccccc3C)no2)cc1 the results were 5HT1a ag inactive, 5HT1a antag inactive, 5HT1E antag inactive, 5HT1E ag inactive, S1P3 ag inactive and S1P1 ag pot 110.
Screening Cc1c(O)c(CN2CCCCC2)cc2c3c(c(=O)oc12)CCC3 returned 5HT1a ag inactive, 5HT1E antag inactive, 5HT1E ag inactive, S1P3 ag inactive and S1P1 ag pot inactive.
